Measurements published in ChEMBL document CHEMBL4270592, “8-Aryl-6-chloro-3-nitro-2-(phenylsulfonylmethyl)imidazo[1,2-a]pyridines as potent antitrypanosomatid molecules bioactivated by type 1 nitroreductases” (Eur J Med Chem, 2018).

Assays:
[1] = Electrochemical behavior of the compound assessed as redox potential corrected toward normal hydrogen electrode by cyclic voltammetry; type: physicochemical
HepG2 = assay: Cytotoxicity against human HepG2 cells assessed as reduction in cell viability after 72 hrs by MTT assay; type: cell-based; conditions: hepg2, 72 h
How it was run: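 HepG2 cells in RPMI with 10% FCS, L-glutamine and penicillin/streptomycin, 37 °C, 6% CO2. After 24 h, compounds in DMSO (final <0.5% v/v) added for 72 h, in duplicate. Precipitate checked, MTT (0.5 mg/mL) 2 h, formazan dissolved in DMSO, A570 with 630 nm reference. Viability as % of untreated control; CC50 from dose-response curve; doxorubicin positive control.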

Leishmania infantum = assay: Antileishmanial activity against axenic amastigote stage of Leishmania infantum assessed as inhibition of parasite metabolic activity after 48 hrs by luciferase reporter gene based luminescence assay; type: functional, organism-based
How it was run: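 L. infantum promastigotes in log phase switched to RPMI 1640 pH 5.4 for 24 h at 24 °C, then 24 h at 37 °C to give axenic amastigotes. Seeded at 2.106 parasites/mL with compounds in DMSO (final <0.5% v/v), in duplicate, 48 h at 37 °C. Wells checked for precipitate, luciferase luminescence read, IC50 by non-linear regression as mean.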

[2] = Selectivity index, ratio of CC50 for human HepG2 cells to IC50 for trypomastigote stage of Trypanosoma brucei brucei AnTat 1.9; type: toxicity; conditions: read-out: Ratio CC50/IC50
[3] = tested on: Trypanosoma brucei brucei; assay: Antitrypanosomal activity against trypomastigote stage of Trypanosoma brucei brucei AnTat 1.9 assessed as decrease in parasite viability after 69 hrs by Alamar blue assay; type: functional, organism-based; conditions: AnTat 1.9, 69 h
How it was run: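 AnTat 1.9 in MEM with Earle's salts plus 0.5 mM mercaptoethanol, 1.5 mM L-cysteine, 0.05 mM bathocuproine sulfate and 20% heat-inactivated horse serum, 37 °C, 5% CO2. Seeded 2000 parasites/100 µL with compounds in DMSO, in duplicate, 69 h, then Alamar Blue for 5 h.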

[4] = Selectivity index, ratio of CC50 for human HepG2 cells to IC50 for axenic amastigote stage of Leishmania infantum; type: toxicity; conditions: read-out: Ratio CC50/IC50
[5] = Substrate activity at recombinant type-1 nitroreductase in bloodstream form of Trypanosoma brucei brucei S427 assessed as inhibition of parasite growth after 72 hrs
How it was run: (§1)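 Bloodstream-form T. brucei single marker S427 (T7RPOL TETR NEO) cultured at 37 °C in HMI9-T with 2.5 µg/mL G418. NTR1-overexpressing line kept in 2.5 µg/mL phleomycin and induced with 1 µg/mL tetracycline 48 h before the assay. Triplicate cultures seeded at 1×10^5 cells/mL with inhibitor; cell densities counted after 72 h to give EC50.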

[6] = tested on: Trypanosoma brucei brucei; assay: […] activity against wild type bloodstream form of Trypanosoma brucei brucei S427 after 72 hrs; type: functional, organism-based; conditions: S427, 72 h; how it was run: as §1
Leishmania donovani [7] = assay: Antileishmanial activity against promastigote stage of Leishmania donovani MHOM/IN/00/DEVI assessed as inhibition of parasite metabolic activity after 72 hrs by MTT assay; type: functional, organism-based
How it was run: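 MHOM/IN/00/DEVI log-phase promastigotes in Schneider's medium with 20% FCS, 2 mM L-glutamine and antibiotics. Seeded at 10⁶ parasites/mL with compounds in DMSO (final <0.5% v/v), in duplicate, 72 h at 27 °C. MTT added for 4 h, stopped with 50% isopropanol–10% SDS, A570 read. IC50 by nonlinear regression, mean of three independent experiments.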

[8] = (§2) Cytotoxicity against human THP1 cells assessed as reduction in cell viability after 72 hrs by MTT assay; type: cell-based, THP-1; conditions: THP1 cells
How it was run: (§3)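 THP1 cells in complete RPMI with PMA (final 50 ng/mL) at 10⁶ cells/mL, differentiated 48 h. Compounds in DMSO (final <0.5% v/v) then added for 72 h at 37 °C. MTT (0.5 mg/mL in FCS-free medium) 2 h, formazan dissolved in DMSO, A570 with 630 nm reference. Viability as % of untreated control; CC50 from dose-response curve; doxorubicin positive control.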

[9] = tested on: Trypanosoma brucei brucei; assay: Selectivity ratio of IC50 for wild type bloodstream form of Trypanosoma brucei brucei S427 to substrate activity at recombinant type-1 nitroreductase in bloodstream form of Trypanosoma brucei brucei S427
How it was run: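 Bloodstream-form single-marker S427 grown at 37 °C in HMI9-T with 2.5 µg/mL G418. The NTR1-overexpressing line was also given 2.5 µg/mL phleomycin and induced with 1 µg/mL tetracycline 48 h before assay. Triplicate cultures seeded at 1×10^5 cells/mL with inhibitor; cell densities determined after 72 h to give EC50 for wild-type and NTR1 lines.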

[10] = Selectivity index, ratio of CC50 for human HepG2 cells to IC50 for promastigote stage of Leishmania donovani MHOM/IN/00/DEVI; type: toxicity; conditions: read-out: Ratio CC50/IC50
[11] = Substrate activity at recombinant nitroreductase 2 in promastigote stage of Leishmania donovani MHOM/SD/62/1S-CL2D LdBOB assessed as inhibition of parasite growth after 72 hrs by resazurin dye based assay
How it was run: (§4)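 Clonal L. donovani LdBOB promastigotes grown at 26 °C in modified M199. NTR1 and NTR2 overexpressers kept in nourseothricin 100 µg/mL. Triplicate 10 mL cultures seeded at 5×10^4 parasites/mL with drug for 72 h. Aliquots received 50 µM resazurin, read by fluorescence (ex 528/em 590 nm) after 4 h. Background-corrected 2-parameter fit gave EC50; at least two repeats, mean ± SD.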

[12] = Selectivity index, ratio of CC50 for human HepG2 cells to IC50 for intramacrophage amastigote stage of Leishmania donovani infected in human THP1 cells; type: toxicity, cell-based; conditions: read-out: Ratio CC50/IC50
Leishmania donovani [13] = assay: Antileishmanial activity against wild type promastigote stage of Leishmania donovani MHOM/SD/62/1S-CL2D LdBOB after 72 hrs by resazurin dye based assay; type: functional, organism-based; how it was run: as §4
Leishmania donovani [14] = assay: Antileishmanial activity against intramacrophage amastigote stage of Leishmania donovani infected in human THP1 cells after 120 hrs by Giemsa staining based microscopy; type: functional, organism-based; conditions: THP-1, 120 h
How it was run: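 THP-1 cells differentiated with PMA (final 50 ng/mL) for 48 h at 37 °C, 6% CO2. Infected 10:1 with L. donovani promastigotes acidified 24 h at 27 °C in Schneider 20% FCS pH 5.4. After 24 h, compounds added in duplicate (DMSO <0.5% v/v) for 120 h.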

[15] = Substrate activity at recombinant type-1 nitroreductase in promastigote stage of Leishmania donovani MHOM/SD/62/1S-CL2D LdBOB assessed as inhibition of parasite growth after 72 hrs by resazurin dye based assay; how it was run: as §4
THP-1 = assay: as §2; type: cell-based; conditions: thp-1, 72 h; how it was run: as §3

IC50 (Leishmania infantum) [µM] | IC50 [3] [µM] | SMILES | CC50 (HepG2) [µM] | selectivity ratio [2] | selectivity ratio [4] | also measured
 |  | O=[N+]([O-])c1c(CS(=O)(=O)c2ccccc2)nc2c(Br)cc(Cl)cn12 |  |  |  | Activity [1]: -0.65 V
 |  | O=[N+]([O-])c1c(CS(=O)(=O)c2ccccc2)nc2c(-c3ccc(Cl)cc3)cc(Cl)cn12 | > 3.9 |  |  | 
 |  | O=[N+]([O-])c1c(CS(=O)(=O)c2ccccc2)nc2c(-c3cccs3)cc(Cl)cn12 | > 3.9 |  |  | 
1.5 | 0.09 | O=[N+]([O-])c1c(CS(=O)(=O)c2ccccc2)nc2c(-c3ccc(CO)cc3)cc(Cl)cn12 | 13.1 | 146 | 8.7 | 
 |  | CC1CS(=O)(=O)CCN1/N=C/c1ccc([N+](=O)[O-])o1 (stereo not given) [NIFURTIMOX] |  |  |  | IC50 [5]: 0.6 µM; IC50 [6]: 1.87 µM
1.3 | 0.31 | O=[N+]([O-])c1c(CS(=O)(=O)c2ccccc2)nc2c(-c3ccc(F)cc3)cc(Cl)cn12 | > 15.6 | > 50.3 | > 12 | 
 |  | C[C@@H]1[C@H](O)[C@@H](C)/C=C/C=C/C=C/C=C/C=C/C=C/C=C/[C@H](O[C@@H]2O[C@H](C)[C@@H](O)[C@H](N)[C@@H]2O)C[C@@H]2O[C@](O)(C[C@@H](O)C[C@@H](O)[C@H](O)CC[C@@H](O)C[C@@H](O)CC(=O)O[C@H]1C)C[C@H](O)[C@H]2C(=O)O [AMPHOTERICIN B] |  |  |  | IC50 (Leishmania donovani [7]): 0.07 µM; CC50 at 72 h [8]: > 62.5 µM
 |  | O=[N+]([O-])c1c(CS(=O)(=O)c2ccccc2)nc2c(-c3ccc(C(F)(F)F)cc3)cc(Cl)cn12 | > 3.9 |  |  | 
1.7 | 0.2 | O=[N+]([O-])c1c(CS(=O)(=O)c2ccccc2)nc2c(-c3cccc(F)c3)cc(Cl)cn12 | > 12.5 | > 62.5 | > 7.4 | 
 |  | O=[N+]([O-])c1c(CS(=O)(=O)c2ccccc2)nc2c(-c3ccc(F)cc3F)cc(Cl)cn12 | > 7.8 |  |  | 
 |  | COc1cccc2c1C(=O)c1c(O)c3c(c(O)c1C2=O)C[C@@](O)(C(=O)CO)C[C@@H]3O[C@H]1C[C@H](N)[C@H](O)[C@H](C)O1 [DOXORUBICIN] |  |  |  | CC50 (THP-1): 1.4 µM
 |  | N#Cc1ccc(-c2cc(Cl)cn3c([N+](=O)[O-])c(CS(=O)(=O)c4ccccc4)nc23)cc1 | > 3.9 |  |  | 
 | 13.3 | NCCC[C@](N)(C(=O)O)C(F)F [EFLORNITHINE, (S)-] | > 100 | > 7.5 |  | 
 |  | COc1ccc(-c2cc(Cl)cn3c([N+](=O)[O-])c(CS(=O)(=O)c4ccccc4)nc23)cc1 | > 3.9 |  |  | 
 |  | CCCCCCCCCCCCCCCCOP(=O)([O-])OCC[N+](C)(C)C [MILTEFOSINE] |  |  |  | CC50 (THP-1): > 40 µM
2.5 | 0.43 | CCN(CC)c1ccc(-c2cc(Cl)cn3c([N+](=O)[O-])c(CS(=O)(=O)c4ccccc4)nc23)cc1 | > 15.6 | > 36.3 | > 6.2 | 
2 | 0.23 | O=[N+]([O-])c1c(CS(=O)(=O)c2ccccc2)nc2c(-c3cccnc3)cc(Cl)cn12 | > 31.3 | > 136 | > 15.7 | 
1.6 | 0.07 | O=[N+]([O-])c1c(CS(=O)(=O)c2ccccc2)nc2c(-c3ccccc3C(F)(F)F)cc(Cl)cn12 | 22.7 | 324 | 14.2 | 
 | 0.6 | CSc1ccc(OCc2ncc([N+](=O)[O-])n2C)cc1 [FEXINIDAZOLE] | > 200 | > 333 | > 58.8 | selectivity ratio [10]: > 167; IC50 (Leishmania donovani [7]): 1.2 µM; selectivity ratio [12]: > 50; Activity [1]: -0.83 V; IC50 (Leishmania donovani [14]): > 50 µM; CC50 at 72 h [8]: 3.6 µM
3.8 | 0.08 | O=Cc1ccc(-c2cc(Cl)cn3c([N+](=O)[O-])c(CS(=O)(=O)c4ccccc4)nc23)cc1 | > 31.2 | > 390 | > 8.2 | 
1.6 | 0.61 | O=[N+]([O-])c1c(CS(=O)(=O)c2ccccc2)nc2c(-c3ccccc3)cc(Cl)cn12 | > 15.6 | > 25.6 | > 10 | Activity [1]: -0.69 V
 |  | Cc1ccc(C(=O)Nc2ccc(S(=O)(=O)O)c3cc(S(=O)(=O)O)cc(S(=O)(=O)O)c23)cc1NC(=O)c1cccc(NC(=O)Nc2cccc(C(=O)Nc3cc(C(=O)Nc4ccc(S(=O)(=O)O)c5cc(S(=O)(=O)O)cc(S(=O)(=O)O)c45)ccc3C)c2)c1 [SURAMIN] | > 100 |  |  | 
 |  | O=[N+]([O-])c1c(CS(=O)(=O)c2ccccc2)nc2c(-c3ccccc3F)cc(Cl)cn12 | > 3.9 |  |  | 
 |  | O=[N+]([O-])c1c(CS(=O)(=O)c2ccccc2)nc2c(-c3ccco3)cc(Cl)cn12 | > 3.9 |  |  | 
3 | 0.41 | O=[N+]([O-])c1c(CS(=O)(=O)c2ccccc2)nc2c(-c3ccc(O)cc3)cc(Cl)cn12 | > 12.5 | > 30.5 | > 4.2 | 

SMILES | IC50 (Leishmania infantum) [µM] | IC50 [3] [µM] | CC50 (HepG2) [µM] | selectivity ratio [2] | selectivity ratio [4] | also measured
O=[N+]([O-])c1c(CS(=O)(=O)c2ccccc2)nc2c(-c3cccc(C(F)(F)F)c3)cc(Cl)cn12 | 1.1 | 0.04 | > 12.5 | > 312 | > 11.4 | Activity [1]: -0.67 V; IC50 [6]: 0.09 µM; Ratio IC50 [9]: 2
O=[N+]([O-])c1c(CS(=O)(=O)c2ccccc2)nc2c(Br)cc(Br)cn12 | 4.4 | 2.9 | > 31 | > 10.7 | > 7.1 | selectivity ratio [10]: > 17.2; IC50 [11]: 3 µM; selectivity ratio [12]: > 5.6; Activity [1]: -0.59 V; IC50 (Leishmania donovani [13]): 1.9 µM; IC50 (Leishmania donovani [14]): 5.5 µM; IC50 [15]: 0.07 µM; CC50 (THP-1): > 25 µM
O=[N+]([O-])c1c(CS(=O)(=O)c2ccccc2)nc2c(-c3ccccc3CO)cc(Cl)cn12 | > 10 | 0.16 | 88 | 550 | < 8.8 | Activity [1]: -0.7 V; IC50 [5]: 0.19 µM; IC50 [6]: 0.39 µM; Ratio IC50 [9]: 2
